Tested on: MS2 coat protein
Experiment: apparent Kd, MS2 coat protein; higher = weaker binding; RNA-MaP array; FMN 200 µM where present
Procedure, shortened: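 Apparent Kd: the median of filtered binding-curve fits from single clusters. Designs were transcribed on Illumina sequencing-chip clusters by stalled E. coli RNA polymerase and titrated with SNAP-549-labelled MS2 coat protein from 0.7 or 1.5 nM, doubling to 3 µM, in 100 mM Tris-HCl pH 7.5, 80 mM KCl, 4 mM MgCl2, BSA, DTT, yeast tRNA and Tween-20. Each series ran without and then with constant ligand, and green signal was normalised to red-channel RNA signal and control-cluster median Fmax.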

[1] = designed as: OFF switch for flavin mononucleotide, no ligand
[2] = ligand present: flavin mononucleotide, designed as: OFF switch for flavin mononucleotide
[3] = designed as: ON switch for flavin mononucleotide, no ligand
[4] = ligand present: flavin mononucleotide, designed as: ON switch for flavin mononucleotide

| Sequence | apparent Kd [1] | apparent Kd [2] | apparent Kd [3] | apparent Kd [4] |
| --- | --- | --- | --- | --- |
| UAACCGUGAGGAUAUACAUGAGGAUCACCCAUGUAGCAAGCUACGUAACCCACCAUAUGUAGAAGGCACUAGGU | 73.1 nM | 47.6 nM | – | – |
| GGACCUCCUGAGGAUAUUGUAUCACCUGAUUGAUAAGAAGGCAGAACAUGAGGAUCACCCAUGUGGGUACUCGG | 168 nM | 145 nM | – | – |
| GGACGGAAAGUGAGGAUAUGCUCUACCUCGGUAGAGCAGAAGGCACAUGAGGAUCACCCAUGUGAUUGCUGUUC | 27.1 nM | 261 nM | – | – |
| GGGUACAUCGGAGGAUAUCAUCUAAAUACAUGAGGAUCACCCAUGUCGAUGGAGACAUCGGAGAUUGAGAAGGCCGAUGUACCG | – | – | 5.06 nM | 5.23 nM |
| ACUAUACGAGGAUAUACUGUCAGUACUCAGAGGUUAAUGUGACAUGAGGAUCACCCAUGUAGAAGGCGUUUACU | 28.9 nM | 31.3 nM | – | – |
| GCGUGGUUCUAGAAGGUGCUAGCGAUAAGCUAGCAAGGAUAUAGACAUGAGGAUCACCCAUGUCUUAGUGAAAUCGACACACGC | 5.35 nM | 5.34 nM | – | – |
| GGCGACCUAGGAUAUACAUGAGGAUCACCCAUGUUUAUCUAAUAGAUGAAGACGGGUUGUAGAAGGAGGAAAAU | 15.6 nM | 19.4 nM | – | – |
| UGUCGGAGCAGAGGAUAUUACAUGAGGAUCACCCAUGUAUGAACCAAUAGCUGGAAACAGCAAUGUAAGAAGGCUGCACCGACA | 12.6 nM | 178 nM | – | – |
| AAAACGAUGUGAGGAUAUCACCGCUGUGACGGCUGAGAAGGCACAUGAGGAUCACCCAUGUGCAGGCGUGUGUGGGUAAUCCUA | 109 nM | 94.8 nM | – | – |
| UAGCUCUCGGCAGGAUAUCCUGCAUAAUGUCGAGUCCGCGCCCGGACAUGAGGAUCACCCAUGUAGGAGAAGGGCCCACGGGCG | 28 nM | 32.3 nM | – | – |
| GUGGUCAGACAUGAGGAUCACCCAUGUGGAAUAAAUAAGGUUUAGGAUAUGGAAUAUAGGAUAUACCAGAAGGGAGGGUUGGUG | – | – | 142 nM | 146 nM |
| CCAGCAACAUGAGGAUCACCCAUGUAGGAUAUCGCUAUUGUAAUCAUGAAACAUGAUUACAAUAGCGAGAAGGACAUAUGCUUU | 11 nM | 12 nM | – | – |
| GCGUUUUAUGCAGGAUAUUGUAAUUUAUUACUACAAGAAGGGCAAUACAUGAGGAUCACCCAUGUCAGCAUGGUUUUUAAGUUC | 20.4 nM | 25.9 nM | – | – |
| GGGUAGAUCCGAGGAUAUACAAUCCGGAAACGGUACAUGAGGAUCACCCAUGUAGAAGGCGGAUCUACAGGUACUAAAGUACCC | 6.32 nM | 8.65 nM | – | – |
| GGUACUCAAAGAGUACUGAGUCGAACAUGAGGAUCACCCAUGUAGGAUAUGCGAGUUUUGAAUUUGCAGAAGGACAUUUGCAGC | 9.34 nM | 10.8 nM | – | – |
| UUUGUUUAUGUGAGGAUAUACUGUUUGUAUUGAUUGUAGAAGGUACAUGAGGAUCACCCAUGUUUUGUAUUUAU | 18.8 nM | 19.4 nM | – | – |
| GCCAGGCAUGUAGGAUAUCCAUUGCGUCGCGUUGGAGAAGGGCAGCACACAUGAGGAUCACCCAUGUGGUCUCCCAUGAUGUGU | 209 nM | 223 nM | – | – |
| GUCAGCUCGUGAGGAUAUACAACACUGCUUCGGCAGUUUAUUAAGAUCACAUGAGGAUCACCCAUGUAGAAGGCACGAGCUGAU | 14.4 nM | 264 nM | – | – |
| UUUCCGCGAGGAUAUACGGGCUGUGCUUUUCAUUUCUUACAACAUGAGGAUCACCCAUGUAGAAGGUGCUUCUU | 208 nM | 196 nM | – | – |
| AAAACAUGAGGAUCACCCAUGUUUAGAUCGGUCGAUUGAGGUGAGGAUAUACUAAGUUAAGGCUGGUAGAAGGCACUGGGUACA | – | – | 62 nM | 43.6 nM |
| CCUAGUUGGUAAGGAUAUCCUACACUAUUCUGACCCGUGCAAGCUACAUGAGGAUCACCCAUGUAGGAGAAGGUGCGUCAACGU | 6.97 nM | 6.82 nM | – | – |
| UCGGCGCGAGGAUAUGCGGUUGCUCCCUAGGGUCGGAGCGUACAUGAGGAUCACCCAUGUAGAAGGCGCGCCGC | 16.2 nM | 16.3 nM | – | – |
| AAAUAAAACGAUCGGCGAUCCAUACAUGAGGAUCACCCAUGUAGAAGGCACUCUACAAAGUAGAGUGAGGAUAUACGAGAUCGA | 7.13 nM | 95.5 nM | – | – |
| UUUACAUGAGGAUCACCCAUGUCUGUCACACGGAGGUGCAAUCAGGAUAUGAUCUCAAGAAUGAAUUAGAAGGGAUAGGGAGGG | – | – | 187 nM | 234 nM |

| Sequence | apparent Kd [1] | apparent Kd [2] | apparent Kd [3] | apparent Kd [4] |
| --- | --- | --- | --- | --- |
| CCUUUACAUGAGGAUCACCCAUGUCAGGAUAUCCUGUUGUGUUGUCUCGGGCGACACAUGAGCCAGGAGAAGGGACGAAGGGAA | 41.7 nM | 68.1 nM | – | – |
| UGAUCGAGAGAUCUUAGAUUCUGGUAGGAUAUACAUUAUAUAAGAUAUACAUGAGGAUCACCCAUGUAGAAGGACUAGAGUCUA | 6.47 nM | 7.39 nM | – | – |
| AAUAAGGUCACAGGAUAUACUACAUCCAAUGCGGUAGAAGGGUGACACUUACUGUGCAGACAUGAGGAUCACCCAUGUAACCAC | – | – | 53 nM | 10.4 nM |
| GCUCGAUGUGCUGAAAACAUGAGGAUCACCCAUGUAAAUGGUCAGGAUAUUUACGUGCUUUAUGUAGAGAAGGGACCAUCGAGC | – | – | 200 nM | 30.9 nM |
| CUUUUGUGAGGAUAUCAGUAGUAAAUAAUUAAAAUUACUACUGAGAAGGCACAUGAGGAUCACCCAUGUUCCUC | 42.2 nM | 284 nM | – | – |
| UGGUACUAGGGAGGAUAUUGGAAGAUACAUGAGGAUCACCCAUGUUUAAGAAUGCCGAGAGGCAACUAGAAGGCCCUAGUACCU | – | – | 8.37 nM | 5.09 nM |
| CCAGAUAUGUGAGGAUAUAUAGUGGAAUACACUAUAGAAGGUAUGUGAGAACAUGAGGAUCACCCAUGUCAUUGGUUAUCUGGA | – | – | 29.7 nM | 35.6 nM |
| GUCAGCUCGUGAGGAUAUACAACACUGCUUCGGCUGUGUAUUAAGAUCACAUGAGGAUCACCCAUGUAGAAGGCACGAGCUGAU | 13.5 nM | 202 nM | – | – |
| AUUGUAUAGGAAGGAUAUAGAAUAUUAUUUUAACAUGAGGAUCACCCAUGUAACCUUAUGUGUAGCUAGAAGGUCCAUUUGUUA | 248 nM | 302 nM | – | – |
| GCACUGGAUGUAGGAUAUCAGGACGAUAAGUCCUGAGAAGGACAUGAGGAUCACCCAUGUAAAACUUCACCAGUGCAUAAUAUA | 13.3 nM | 15.9 nM | – | – |
| GAAAGGGCAGGAUAUGCAGAGAGAGAGAGAGAGAGAAAAAAACAUGAGGAUCACCCAUGUAGAAGGGCCGAAAG | 34.8 nM | 39.1 nM | – | – |
| UCGCGGGAGCAGAAGGGAUAGGCCUAUUGUCGUGGAGUCUACACUUAACAUGAGGAUCACCCAUGUCAGGAUAUGCCCACGCGA | 8.8 nM | 10.6 nM | – | – |
| AUACAUGAGGAUCACCCAUGUUACUGGGUCUAUAUAGAACGUAGAAGGAUGUAUUUAAGAAUAACAUAGGAUAUACUUUAUAGU | 60.4 nM | 38.2 nM | – | – |
| GGUACUCAAAGAGUACCAAGACGAACAUGAGGAUCACCCAUGUAGGAUAUGCUACUCAAAGAGUAGCAGAAGGACAUGUGCCUA | 17.1 nM | 107 nM | – | – |
| GUCAGCUCGUGAGGAUAUACAUGUGCUGGAAACAGCACUAUUAUGUUCACAUGAGGAUCACCCAUGUAGAAGGCACGAGCUGAU | 16.2 nM | 24.9 nM | – | – |
| GACGGUGAUGUAGGAUAUACGCUGGAAUACAGCGUAGAAGGACAUGAGGAUCACCCAUGUAAAGUGUCUCCGAAUAACACCGUC | 35.3 nM | 68.6 nM | – | – |
| AUCAUGUAAGGAUAUCUUAUAUGGAUCUUCGGAUCAAGUUAAGAGAAGGUACAUGAGGAUCACCCAUGUAUAAC | 23.2 nM | 35.8 nM | – | – |
| UUUUUGUGAGGAUAUCAGUAGUAAAAAAAUAAAAUUACUACUGAGAAGGCACAUGAGGAUCACCCAUGUUUUUC | 38.2 nM | 117 nM | – | – |
| AGCUGGUGACAGCAUCCAUCAUGACAUGAGGAUCACCCAUGUAGAAGGCUGUACGGUUACCGUACAGAGGAUAUACAAUGAUGG | 7.73 nM | 8.21 nM | – | – |
| UUGAUAAAUUAGAAGGCGAGAUAAAAUACAAUAAACAUGAGGAUCACCCAUGUGUACCCAUGUUUUGAGGAUAUAGACAUUUAU | – | – | 922 nM | 399 nM |
| AACCUAAAACAGAAGGCCAAAUACAUGAGGAUCACCCAUGUCGAAUCAUGGAGGAUAUGUUAUUAAUUACUCGCAGAUGAGUGC | – | – | 70 nM | 7.49 nM |
| ACGUGUUAUACAGGAUAUGUUUAGGUACAAUCAUCCAGAUAUUAAUUUAUAACAGAAGGGUAAACAUGAGGAUCACCCAUGUCA | 18.4 nM | 15.1 nM | – | – |
| GGUACUCAAAGAGUACCAAUAUGAACAUGAGGAUCACCCAUGUAGGAUAUGCUACUCAAAGAGUAGCAGAAGGACAUGUGUCUA | 16.7 nM | 75.5 nM | – | – |
| AUAUCACAUGAGGAUCACCCAUGUCAGGAUAUGAUACUAUGUACUUCGGUACAUAGUAUCAGAAGGGAUAUGAA | 41.5 nM | 69.9 nM | – | – |
